Experimental data from publication PMC10619633 (Chemical Science, 2023).

How the values were obtained:
[1] = system: RPE-1 cells; assay: Dark cytotoxicity, resazurin assay, non-cancerous RPE-1; assay type: cell-based; details: read-out: Cytotoxicity IC50 Dark, RPE-1, normoxia (20%)
[2] = system: A549 cells; assay: Cellular uptake by ICP-MS; assay type: cell-based, Human; details: A549, 5 μM, 4 h
How it was run: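 Test Os(II) complexes were added at 5 μM to A549 cells for 4 h under normoxic or hypoxic conditions. Uptake was quantified by ICP-MS from the cellular Ru/Os concentration. Experiments were done in triplicate.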

[3] = system: A549 cells; assay: Cellular uptake inhibition by acetazolamide pre-incubation, ICP-MS; assay type: cell-based, Human; details: A549, complex 5 μM 4 h, acetazolamide 50 μM 2 h pre-incubation
[4] = Spectroscopic properties and 1O2 quantum yield in MeCN; assay type: physicochemical; details: for Φ Δ (1O2 quantum yield): irradiation at 450 nm, [Ru(bpy)3]Cl2 as reference
[5] = Octanol/PBS partition coefficient; assay type: physicochemical; details: room temperature, PF6- salts
How it was run: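 Partitioning measured between octanol and PBS; PBS replaced water to limit pH effects on log P. Complexes were tested as PF6− salts, whereas the biological assays used chloride salts.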

[6] = Solubility in water; assay type: physicochemical
[7] = system: A549 cells; assay: Cellular fraction; assay type: cell-based, Human; details: A549, 24 h co-incubation, nuclei/cytoplasm isolated, ICP-MS
How it was run: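 Test complexes were incubated with A549 cells for 24 h. Nuclei and cytoplasm were then isolated, and each fraction was analysed by ICP-MS for Ru or Os content to give the distribution between compartments. Experiments were done in triplicate.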

Row | Compound | IC50 [1] [µM] | cellular uptake under hypoxic compared to normoxic conditions [2] | impact of acetazolamide pre-incubation on cellular uptake [3] | Φ em (luminescence quantum yield) [4] [%] | log P (octanol/PBS partition coefficient) [5] | solubility in water [6] | fraction localized within the cytoplasm [7] | λ em (emission maximum) [4] [nm] | τ (fluorescence lifetime) [4] [ns] | Φ Δ (1O2 quantum yield) [4] [%]
1 | [Os(Bphen)2(bpy-(NH2)2)]2+(2PF6-) [complex 9] | > 30 | notably reduced cellular uptake under hypoxic conditions | negligible | – | – | – | – | – | – | –
2 | [Os(Bphen)2(bpy-(NHCH2CH2NH2)2-L2)]2+(2PF6-).(L= N4-Succinoylsulfanilamide) [complex 12] | > 100 | 1.3 times | notably reduced | 0 | greater than 1 | good solubility in water | over 80% | – | – | –
3 | [Cl][Ru][Cl].c1ccc(-c2ccccn2)nc1.c1ccc(-c2ccccn2)nc1.c1ccc(-c2ccccn2)nc1 [Ru(bpy)3, [Ru(bpy)3]Cl2, reference compound] | – | – | – | 8 | – | – | – | 608 | 159 | 77
4 | [Ru(Bphen)2(bpy-(NH 2)2)]2+(2PF6-) [complex 3] | > 100 | – | negligible | – | – | – | – | – | – | –
5 | [Ru(Bphen)2(bpy-(NH CH 2CH2NH2)2-L2)]2+(2 P F 6-).(L= N4-Succinoylsulfanilamide) [complex 6] | > 100 | – | notably reduced | 2 | greater than 1 | good solubility in water | over 80% | 675 | 117 | 77
6 | [Os(Bphen)2(bpy-(NHCH2CH2NH2)2-L)]2+(2PF6-).(L= N4-Succinoylsulfanilamide) [complex 11] | > 100 | – | notably reduced | 0 | greater than 1 | good solubility in water | – | – | – | –
7 | [Ru(Bphen)2(bpy-(NH CH 2CH2NH2)2-L)]2+(2PF6-).(L= N4-Succinoylsulfanilamide) [complex 5] | > 100 | – | notably reduced | 2 | – | good solubility in water | – | 674 | 122 | 77
